Results published in ChEMBL document CHEMBL1828528, “Acyclic nucleoside thiophosphonates as potent inhibitors of HIV and HBV replication” (Eur J Med Chem, 2011).

Tests used:
[1] = test system: Human immunodeficiency virus 1; assay: Ratio EC50 for PMPA to compound for HIV1 clade A isolate 4113 infected in human H9 cells assessed as inhibition of viral replication; type: functional
[2] = Stability of compound in complete culture medium assessed as compound degradation into 9-(2-Phosphonomethoxypropyl)-adenine after 24 hrs by HPLC analysis; type: physicochemical
Summary of the method: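 Compound diluted to 0.1 mM final in one of two media and incubated at 37 °C: RPMI-1640 with 10% heat-inactivated FCS, or CEM-SS cell extract (soluble proteins 3 mg/mL in 10 mM Tris-HCl pH 7.4, 140 mM KCl). Aliquots were taken over time, frozen at −80 °C, then run on C18 reverse-phase HPLC with on-line filtration, TEAB/acetonitrile gradient and 260 nm detection. Degradation products were identified by co-injection.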

[3] = test system: Human immunodeficiency virus 1; assay: Ratio EC50 for PMPA to compound for HIV1 clade B isolate 1722 infected in human H9 cells assessed as inhibition of viral replication; type: functional
[4] = test system: Human immunodeficiency virus 1; assay: Ratio EC50 for PMPA to compound for HIV1 clade C isolate 2914 infected in human H9 cells assessed as inhibition of viral replication; type: functional
[5] = test system: Human immunodeficiency virus 1; assay: Ratio EC50 for PMPA to compound for HIV1 clade D isolate 1649 infected in human H9 cells assessed as inhibition of viral replication; type: functional
[6] = test system: Human immunodeficiency virus 1; assay: Ratio EC50 for PMPA to compound for HIV1 clade F isolate 2338 infected in human H9 cells assessed as inhibition of viral replication; type: functional
Hepatitis B virus [7] = assay: Ratio EC50 for PMEA to compound for Hepatitis B virus infected in human HepAD38 cells assessed as reduction in viral DNA level after 6 days by real time quantitative PCR analysis; type: functional
Hepatitis B virus [8] = assay: Ratio EC50 for PMEA to compound for Hepatitis B virus infected in human HuH7 cells assessed as reduction in viral DNA level treated day 3 to day 8 post transfection by real time quantitative PCR analysis; type: functional, Huh-7
[9] = test system: Human immunodeficiency virus 1; assay: Ratio EC50 for PMEA to compound for HIV1 clade A isolate 4113 infected in human H9 cells assessed as inhibition of viral replication; type: functional
Summary of the method: (§1)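 Ratio computed as EC50 of PMEA divided by EC50 of the test compound, both measured against the same clinical isolate in H9 cells.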

[10] = test system: Human immunodeficiency virus 1; assay: Ratio EC50 for PMEA to compound for HIV1 clade A/E isolate 2165 infected in human H9 cells assessed as inhibition of viral replication; type: functional; summary of the method: as §1

SMILES | Ratio EC50 [1] | Activity [2] [%] | Ratio EC50 [3] | Ratio EC50 [4] | Ratio EC50 [5] | Ratio EC50 [6] | Ratio EC50 (Hepatitis B virus [7]) | Ratio EC50 (Hepatitis B virus [8]) | Ratio EC50 [9] | Ratio EC50 [10]
C[C@H](Cn1cnc2c(N)ncnc21)OCP(=O)([O-])[S-].[Na+].[Na+] (stereo not given in full) | 1.25 | 77 | 1.35 | 0.89 | 0.14 | 0.2 | – | – | – | –
Nc1ncnc2c1ncn2CCOCP(=O)([O-])[S-].[Na+].[Na+] (stereo not given) | – | – | – | – | – | – | 1.5 | 1.5 | 10.8 | 1.06
